Blank lines part the entries; values can stand above or below the molecule they belong to.
Columns and labels:
[1] = target: T1, Nuclear receptor subfamily 1 group I member 2 (Homo sapiens, UniProt O75469); assay: (§1) Induction of human SXR transcriptional activity expressed in human HepG2 cells coexpressing GAL4 at 5 X 10^-6 M after 48 hrs by luciferase reporter gene assay relative to vehicle-treated control; assay type: cell-based; settings: hepg2, 48 h, 5 µM
T1 sequence (O75469 whole entry): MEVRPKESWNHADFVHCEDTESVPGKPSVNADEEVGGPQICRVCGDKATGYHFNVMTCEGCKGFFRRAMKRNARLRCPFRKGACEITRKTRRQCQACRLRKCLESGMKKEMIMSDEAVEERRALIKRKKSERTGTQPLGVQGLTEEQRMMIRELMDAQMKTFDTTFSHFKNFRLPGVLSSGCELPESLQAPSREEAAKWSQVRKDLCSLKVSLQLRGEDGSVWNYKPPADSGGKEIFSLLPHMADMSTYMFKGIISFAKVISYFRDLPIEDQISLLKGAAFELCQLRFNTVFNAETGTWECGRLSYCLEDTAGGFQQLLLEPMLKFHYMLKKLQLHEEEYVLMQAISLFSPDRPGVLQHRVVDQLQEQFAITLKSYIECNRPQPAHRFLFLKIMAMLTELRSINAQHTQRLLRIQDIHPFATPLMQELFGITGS
In short: (§2)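 HepG2 cells (2 × 10^5 per well), maintained in Eagle's modified medium with 10% FCS and 1% each penicillin/streptomycin, transfected with pM-SXR (GAL4 fusion), pGVP2-GAL2 reporter and pRL-CMV. 24 h after transfection, treated in fresh medium with compound or ethanol vehicle for 48 h. Dual-luciferase read-out, firefly normalized to Renilla. Three independent experiments; mean ± SD.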

[2] = test system: MG-63; assay: Prodrug conversion in human MG63 cells assessed as formation of deuterium 1a-methyl-7a-((2E,6E,10E)-3,7,11,15-tetramethylhexadeca-2,6,10,14-tetraenyl)naphtho[2,3-b]oxirene-2,7(1aH,7aH)-dione at 1 uM for 24 hrs by LC-APCI-MS/MS analysis; assay type: ADME, cell-based; settings: mg-63, 24 h
In short: (§3)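 MG-63 human osteosarcoma cells incubated with compound at a final 1.0 μM, 37 °C, 24 h. Cellular vitamin K compounds extracted with hexane. Converted menaquinone-4 and its epoxide quantified by LC-APCI-MS/MS. Three independent experiments; mean ± SD.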

[3] = test system: MG-63; assay: Prodrug conversion in human MG63 cells assessed as formation of MK-4 at 1 uM for 24 hrs by LC-APCI-MS/MS analysis; assay type: ADME, cell-based; settings: mg-63, 24 h; in short: as §3
[4] = test system: MG-63; assay: Prodrug conversion in human MG63 cells assessed as formation of deuterium 2-methyl-3-((2E,6E,10E)-3,7,11,15-tetramethylhexadeca-2,6,10,14-tetraenyl)naphthalene-1,4-dione at 1 uM for 24 hrs by LC-APCI-MS/MS analysis; assay type: ADME, cell-based; settings: mg-63, 24 h; in short: as §3
[5] = target: T2, SXR (nuclear receptor subfamily 1 group I member 2) (Homo sapiens, UniProt O75469); assay: as §1; assay type: cell-based; settings: HepG2 cells expressing human SXR and GAL4, read-out: FC; in short: as §2
T2 sequence (O75469 whole entry): T1 sequence (O75469 whole entry)

SMILES: [2H]c1c([2H])c([2H])c2c(c1[2H])C(=O)C(C/C=C(\C)CCCC(C)CC/C=C(\C)CCC=C(C)C)=C(C([2H])([2H])[2H])C2=O (centres undefined)
Activity [1]: Active

SMILES: [2H]c1c([2H])c([2H])c2c(c1[2H])C(=O)C(C/C=C(\C)CCCC(C)CCCC(C)CCC=C(C)C)=C(C([2H])([2H])[2H])C2=O (centres undefined)
Activity [1]: Not Active

SMILES: [2H]c1c([2H])c([2H])c2c(c1[2H])C(=O)C(C/C=C(\C)CCCC(C)CCCC(C)CCCC(C)C)=C(C([2H])([2H])[2H])C2=O (centres undefined)
Activity [1]: Not Active

SMILES: [2H]c1c([2H])c([2H])c2c(c1[2H])C(=O)C(CCC(C)CCCC(C)CCCC(C)CCCC(C)C)=C(C([2H])([2H])[2H])C2=O (centres undefined)
Activity [1]: Not Active

SMILES: [2H]c1c([2H])c([2H])c2c(c1[2H])C(=O)C(C/C=C(\C)CC([2H])([2H])/C=C(/CC/C=C(\C)CCC=C(C)C)C([2H])([2H])[2H])=C(C([2H])([2H])[2H])C2=O
Drug metabolism [2]: Active
Drug metabolism [3]: Active
Drug metabolism [4]: Active

SMILES: [2H]c1c([2H])c([2H])c2c(c1[2H])C(=O)C(C/C=C/CC/C=C(\C)CC/C=C(\C)CCC=C(C)C)=C(C([2H])([2H])[2H])C2=O
Activity [1]: Active
Drug metabolism [2]: Active
Drug metabolism [3]: Active
Drug metabolism [4]: Active

Continued, values first:

fold induction at 48 h, 5 µM [5]: 7
SMILES: [2H]c1c([2H])c([2H])c2c(c1[2H])C(=O)C(C/C=C(\C)CC/C=C(\C)CC/C=C(\C)CCC=C(C)C)=C(C([2H])([2H])[2H])C2=O

Activity [1]: Active
Drug metabolism [2]: Active
Drug metabolism [3]: Active
Drug metabolism [4]: Active
SMILES: [2H]c1c([2H])c([2H])c2c(c1[2H])C(=O)C(C/C=C(\C)CC/C=C/CC/C=C(\C)CCC=C(C)C)=C(C([2H])([2H])[2H])C2=O

Activity [1]: Active
Drug metabolism [2]: Active
Drug metabolism [3]: Active
Drug metabolism [4]: Active
SMILES: [2H]c1c([2H])c([2H])c2c(c1[2H])C(=O)C(C/C=C(\C)CC/C=C(\C)CC/C=C/CCC=C(C)C)=C(C([2H])([2H])[2H])C2=O

Activity [1]: Active
Drug metabolism [2]: Active
Drug metabolism [3]: Active
Drug metabolism [4]: Active
SMILES: [2H]c1c([2H])c([2H])c2c(c1[2H])C(=O)C(C/C=C(\C)CC/C=C(\C)CC/C=C(\C)CC/C=C/C)=C(C([2H])([2H])[2H])C2=O

Reference: ChEMBL document CHEMBL2021905, “Structure-activity relationship of novel menaquinone-4 analogues: modification of the side chain affects their biological activities” (J Med Chem, 2012)
